These results are taken from ChEMBL document CHEMBL1122502, “9-acridinyl and 2-methoxy-6-chloro-9-acridinyl derivatives of aliphatic di-, tri-, and tetraamines. Chemistry, cytostatic activity, and schistosomicidal activity” (1983).

Each structure is given as a SMILES string.

Holding throughout (format): functional, Mus musculus
Test [1] is described as follows: In vitro for cytostatic activity against Cloudman melanoma S91 cells at 1.0 uM concentration. The procedure, abridged: (§1)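 Cloudman melanoma S91 cells (doubling time 36 h), 0.1×10^6 per flask, pre-grown 72 h at 37 °C in Ham's F10 with 15% horse serum, 2.5% fetal bovine serum, 8 mM glutamine, penicillin and streptomycin. Medium then replaced with compound at final 0.1, 0.5 or 1.0 μM, with 0.1% DMSO in test and control. After 72 h more, cells trypsinized and counted. Triplicate cultures; cell number given as % of control.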

The nature of test [2]: Compound was tested in vitro for cytostatic activity against Cloudman melanoma S91 cells at 0.1 uM concentration. In short, it runs like this:
as §1

The nature of test [3]: Compound was tested in vitro for cytostatic activity against Cloudman melanoma S91 cells at 0.5 uM concentration. The procedure, abridged: as §1

With `Cl.Cl.c1ccc2c(NCCN3CCNCC3)c3ccccc3nc2c1`, the “Cell number (% of control)” value in test [1] stood at 30%. Regarding `CCNCCCCCCNc1c2ccccc2nc2ccccc12.Cl.Cl`, the “Cell number (% of control)” value in test [1] worked out at 7%; in test [2], 102%. Take `COc1ccc2nc3cc(Cl)ccc3c(NCCCCCCCCNc3c4ccccc4nc4ccccc34)c2c1.Cl.Cl.Cl`: the “Cell number (% of control)” value in test [1] was found to be 44%.

Regarding `COc1ccc2nc3cc(Cl)ccc3c(NCCCCCCCCN)c2c1.Cl.Cl.Cl`, the “Cell number (% of control)” value in test [1] came to 86%. Same read-out and setting: with `Cl.Cl.c1ccc2c(NCCCCCCNc3c4ccccc4nc4ccccc34)c3ccccc3nc2c1` the figure was 39%.

On to `COc1ccc2nc3cc(Cl)ccc3c(NCCCCCCN)c2c1.Cl.Cl.Cl`, for which the “Cell number (% of control)” value in test [1] and in test [2] was 105% each time. Take `COc1ccc2nc3cc(Cl)ccc3c(NCCCCCCNc3c4ccccc4nc4ccccc34)c2c1.Cl.Cl.Cl`: in test [1], the “Cell number (% of control)” value was 49%. As to `COc1ccc2nc3cc(Cl)ccc3c(NCCCCCCNc3c4ccc(Cl)cc4nc4ccc(OC)cc34)c2c1.Cl.Cl.Cl.Cl`, the “Cell number (% of control)” value in test [1] was determined as 83%. The same measure, in the same setting: the figure for `COc1ccc2nc3cc(Cl)ccc3c(NCCCN3CCN(CCCN)CC3)c2c1.Cl` is 78%.

Turning to `COc1ccc2nc3cc(Cl)ccc3c(NCCCNCCCN)c2c1.Cl`, in test [1], the “Cell number (% of control)” value is 28%. Regarding `Cl.c1ccc2c(NCCCN3CCN(CCCNc4c5ccccc5nc5ccccc45)CC3)c3ccccc3nc2c1`, the “Cell number (% of control)” value in test [1] is 2%; in test [2], 24%. In the case of `COc1ccc2nc3cc(Cl)ccc3c(NCCCNCCCNc3c4ccccc4nc4ccccc34)c2c1.Cl`, the “Cell number (% of control)” value in test [1] is on record as 3%; in test [2] it was 66%.

Regarding `COc1ccc2nc3cc(Cl)ccc3c(NCCCN3CCN(CCCNc4c5ccc(Cl)cc5nc5ccc(OC)cc45)CC3)c2c1.Cl`, the “Cell number (% of control)” value in test [1] is reported as 43%. In the case of `Cl.c1ccc2c(NCCCNCCCNc3c4ccccc4nc4ccccc34)c3ccccc3nc2c1`, the “Cell number (% of control)” value worked out at 31% in test [1] and 103% in test [2]. For `COc1ccc2nc3cc(Cl)ccc3c(NCCCN3CCN(CCCNc4c5ccccc5nc5ccccc45)CC3)c2c1.Cl` the same measures were 20% and 50%. The corresponding values for `Cl.NCCCN1CCN(CCCNc2c3ccccc3nc3ccccc23)CC1` are 3% and 39%. The molecule `COc1ccc2nc3cc(Cl)ccc3c(NCCCNCCCNc3c4ccc(Cl)cc4nc4ccc(OC)cc34)c2c1.Cl` showed a Control in test [3] of 16%. The “Cell number (% of control)” value stood at 0% in test [1] and 85% in test [2]. Turning to `Cl.Cl.NCCCCCCNc1c2ccccc2nc2ccccc12`, in test [1], the “Cell number (% of control)” value turned out to be 95%.
